ChEMBL document CHEMBL4513216, “Probing the Open Global Health Chemical Diversity Library for Multistage-Active Starting Points for Next-Generation Antimalarials” (ACS Infect Dis, 2020)

Test: Toxicity liver stage against HepG2, at 10uM
Assay type: cell-based
Set-up: test concentration 10 uM, cell line HepG2-A16-CD81EGFP
Details: human, HepG2-A16-CD81EGFP cells; read-out: INHIBITION
How it was run: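 Uninfected HepG2-A16-CD81EGFP cells, 3 × 10^3 per well, 1536-well, plated on prespotted compound at 10 μM final, parasite-free screening media added to match infected plates; puromycin 10 μM positive, DMSO 0.5% negative; run in parallel with 48 h PbLuc assay at 37 °C, 5% CO2; viability by CellTiter-Glo luminescence, normalized to controls.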

Row | Compound | cytotoxicity at 10 µM
1 | CNC(C)Cc1ccccc1Sc1ccc(O)cc1 (stereo unspecified) | 2.73%
2 | CN1CCC(N2CCN3C(=O)NC[C@H]3C2)CC1 | 2.26%
3 | CN(C)C(=O)c1cccnc1SCc1ccccc1Cl | 3.25%
4 | Cc1ccc(C(=O)N2CC(=O)N(Cc3ccco3)CC(O)C2)cc1 (stereo unspecified) | -0.817%
5 | O=C(CCc1nc2cc(Br)cnc2[nH]1)NCc1cccnc1 | -0.874%
6 | CC(C)c1sc(Br)nc1C(=O)NCc1cccnc1 | 3.06%
7 | CCOC(=O)CCC(=O)N1CCC(CSCc2ccco2)CC1 | -10.3%
8 | O=C1CCC2(CCCN(C(=O)c3cccnc3)CC2)N1 (stereo unspecified) | 6.56%
9 | O=C(Cc1ccsc1)N1CCc2ccc(=O)n(CC3CC3)c2CC1 | 6.13%
10 | CN1C(=O)CC(c2ccccc2)C12CCN(C(=O)c1ccc[nH]1)CC2 (stereo unspecified) | 7.52%
11 | COCCN(C)C(=O)c1nc2c(s1)CCCN2C(=O)C1CC1 | -143%
12 | O=C(Cn1cc(C(=O)O)ccc1=O)NCc1ccc(F)c(Cl)c1 | -5.88%
13 | COCC1CN(S(C)(=O)=O)Cc2ncn(CC3CC3)c21 (stereo unspecified) | 1.68%
14 | CS(=O)(=O)NCc1n[nH]c2c1CCN(C(=O)c1ccsc1)C2 | 4.01%
15 | CC(C)NC(=O)N1CC[C@@H]2CN(Cc3cccc(Cl)c3)S(=O)(=O)[C@@H]2CC1 | 4.71%
16 | CCC1=N[C@@]2(CC[C@@H]3CN(S(=O)(=O)CC)C[C@@H]32)C(=O)N1CC(C)C | -0.0582%
17 | Cc1nn(Cn2ccc(C(=O)N3CCOCC3)n2)c(C)c1Cl | -0.112%
18 | CCN(CC)Cc1nnc2sc(C(C)Oc3ccccc3)nn12 (stereo unspecified) | 8.35%
19 | Cc1nn(C)c2cn(C(C)C(=O)NCc3cccnc3)nc12 (stereo unspecified) | 5.55%
20 | CC(=O)NCC(=O)N1CCOCC(Cc2ccc3c(ccn3C)c2)C1 (stereo unspecified) | 1.89%
21 | Cc1ncsc1C(=O)NCc1ccc(-c2n[nH]cc2C(=O)N(C)C)cc1 | 0.522%
22 | CN(C)S(=O)(=O)N1CC(c2ccnc(Nc3ccccn3)n2)C1 | 8.84%
23 | Cc1cccnc1C(Cc1ccsc1)NCc1cnc(N(C)C)nc1 (stereo unspecified) | 5.24%

Row | Compound | cytotoxicity at 10 µM
24 | CN1CCC(c2cncc(C(=O)NCc3ccc(F)cc3)n2)CC1 | -8.11%
25 | Cc1cnn(CC(C)NCc2cccnc2)c1 (stereo unspecified) | -3.3%
26 | CC(NCCCN1CCCC1=O)c1ccc(F)cc1N(C)C (stereo unspecified) | -2.78%
27 | Cc1ccc(O)c(C(=O)NCCS(=O)(=O)Cc2ccccc2)c1 | 4.57%
28 | CN1CCOC(C(=O)Nc2nnc(Cc3ccc(F)cc3)[nH]2)C1 (stereo unspecified) | -4.95%
29 | Cc1ccc(C2CSCCN2C(=O)c2ccncc2)cc1 (stereo unspecified) | 2.96%
30 | O=C(Nc1cccnc1)NC1(c2cccc(F)c2)CC1 | 1.41%
31 | COc1ccc(NC(=O)CN2CCS(=O)(=O)CC2)cn1 | 11.8%
32 | Cc1nc(C(C)(C)NCc2nnc(C(C)C)o2)sc1C | 6.35%
33 | CCc1nnsc1C(=O)N1CCOC(c2nc(C(C)C)n[nH]2)C1 (stereo unspecified) | 1.23%
34 | CCN(CC)C(CNC(=O)c1ccc(-n2cncn2)cc1)c1ccsc1 (stereo unspecified) | -141%
35 | Cc1cc(C2CCCN(C(=O)COc3ccc(F)cc3)C2)n[nH]1 (stereo unspecified) | 3.59%
36 | CCOC(C)c1nc(CNc2cccc(Cl)c2OC)cs1 (stereo unspecified) | 6.16%
37 | NC(=O)CN(CC(=O)NCc1cccc(Cl)c1)C1CCCC1 | -0.979%
38 | Cc1nc(-c2cnn(C)c2)sc1C(=O)NCc1cccc(CN(C)C)c1 | 2.46%
39 | CCOCCCC(=O)N1CCN(c2cccc(OC)c2)C(C)C1 (stereo unspecified) | 0.0272%
40 | CN(Cc1noc(C(C)(C)C)n1)Cc1ccccc1N1CCCC1 | -1.78%
41 | COc1ccc2c(c1)CN(CC(=O)NC1CCCC1)CC2 | -1.77%
42 | O=C(NCCCNC(=O)c1ccc(F)cc1F)c1cccc(O)c1 | 2.9%
43 | Cc1cc(C(=O)Nc2cccn(Cc3ccc(F)cc3)c2=O)on1 | 5.38%
44 | COCCn1cc(NCc2cccc3cn[nH]c23)cn1 | -3.31%
45 | O=C(Cc1csc(N2CCNC2=O)n1)NC1(c2ccccc2)CCC1 | -135%
46 | Cc1sc2nc(SC(C)c3nc(C(C)C)no3)nc(N)c2c1C (stereo unspecified) | -2.4%

Row | Compound | cytotoxicity at 10 µM
47 | CS(=O)(=O)c1nccn1Cc1ccc(Cl)cc1 | -10.4%
48 | N#Cc1ccc(S(=O)(=O)N2CC(CC(=O)O)c3ccccc32)cc1 (stereo unspecified) | 0.513%
49 | CCc1nc(CN2CCCCC2C(N)=O)cs1 (stereo unspecified) | -7.96%
50 | CN(CCC(F)(F)F)Cc1nc2ccccc2c(=O)[nH]1 | -5.61%
51 | c1ccc2nc(N3CCCC(Cn4cncn4)C3)cnc2c1 (stereo unspecified) | 5.46%
52 | Cn1c(CNc2c(F)cccc2-n2cccn2)cc(=O)n(C)c1=O | -7.79%
53 | Cc1cccc(CCC(=O)N2CCOCC2c2c(C)n[nH]c2C)c1 (stereo unspecified) | -13.3%
54 | CCN1CC(C(=O)NCc2ccnc(-n3ccnc3C)c2)CC1=O (stereo unspecified) | -25.5%
55 | CC(=O)N1CCCC1c1nnc2n1CCCCC2 (stereo unspecified) | 4.31%
56 | O=C(C1CCOCC1)N1CCc2ncc(CN3CCCCC3)n2CC1 | -78.4%
57 | Cn1cc(N2CCC3(CCCN(Cc4ccoc4)C3)C2=O)cn1 (stereo unspecified) | -77%
58 | COc1c(C)cc(S(=O)(=O)NCC2CNCCOC2)cc1C (stereo unspecified) | -3.53%
59 | CCCn1nccc1C(=O)N1CCN(C(=O)C2CC2)[C@@H]2CS(=O)(=O)C[C@@H]21 | 4.05%
60 | CCN(CCn1cccn1)Cc1nc(-c2cccc(C)c2)oc1C | 0.0489%
61 | Cn1nccc1C(=O)N1CCN(C(=O)C2CCC2)[C@@H]2CS(=O)(=O)C[C@@H]21 | 4.86%
62 | Cc1noc([C@@H]2CCCN2C(=O)C2CCN(CC(N)=O)CC2)n1 | 3.96%
63 | Cc1nc(C(C)NCc2cc(O)c3cccc(F)c3n2)cs1 (stereo unspecified) | 8.33%
64 | CCc1cc(N(C)Cc2ccno2)n2nc(C)c(C)c2n1 | 1.35%
65 | N#Cc1c(N)nc2c(c1-c1c[nH]nc1C1CCCCC1)CC(N)CC2 (stereo unspecified) | -3.06%
66 | Cc1ccc(N2CCC(C(O)Cc3ccccc3)CC2)nn1 (stereo unspecified) | -3.43%
67 | COCc1noc(Cn2ncn3cccc3c2=O)n1 | -5.56%
68 | CC1CN(Cc2ccccc2Cn2cccn2)CCN1C (stereo unspecified) | -132%
69 | COc1ccc(-c2ccccc2CCN)c(OC)c1 | 8.95%

Row | Compound | cytotoxicity at 10 µM
70 | CCNC(=O)C1CCN(c2nccc(C3CCCC3)n2)C1 (stereo unspecified) | -5.6%
71 | O=C(O)c1coc(COc2cccc3cnccc23)n1 | -110%
72 | CN(CCn1cnc(-c2ccccc2)c1-c1ncc[nH]1)S(C)(=O)=O | 1.87%
73 | Cc1csc2c(=O)n(CCN3CCC(c4ccccc4)CC3)cnc12 | 1.2%
74 | CC1(C)CN(CC(=O)NCc2ccccc2F)C[C@]1(C)O | -1.84%
75 | CC1(C)CC(N2CCN(C3CCCC3)C(CCO)C2)CC(C)(C)C1 (stereo unspecified) | -7.19%
76 | Cc1cc(N2CCN(C(=O)c3cnn(C(C)C)c3)CC2)nc(N)n1 | -2.82%
77 | CSCc1noc(CN(C)C(C)c2nc(C)sc2C)n1 (stereo unspecified) | 8.2%
78 | CNC(=O)C1CCN(Cc2nc(-c3ccc(SC)cc3)oc2C)C1 (stereo unspecified) | -0.465%
79 | COc1ccc(C(C(=O)O)N2CCC(O)(c3cccnc3)CC2)cc1Cl (stereo unspecified) | 4.57%
80 | CC(C)=CCn1ncc(N2CCCCC2)cc1=O | -9.48%
81 | CCCS(=O)(=O)N1CCN(c2cc(-n3ccnc3)nc(C)n2)CC1 | -1.89%
82 | CC(=O)Nc1ccc(-c2ccccc2CCN)cc1 | 3.61%
83 | Cc1[nH]ccc1C(=O)N1CCN(C)C2(CCC(=O)N(C)CC2)C1 (stereo unspecified) | 5.95%
84 | COc1ccc(OC)c(CNCc2ccnc(N3CCOCC3)c2)c1 | 1.27%
85 | Cc1ncsc1C(=O)N(Cc1ccccn1)C1CC1 | -11.2%
86 | Cc1ccc2oc(C(=O)N3CCCC(n4nc(C)nc4C)C3)cc2n1 (stereo unspecified) | -7.39%
87 | C=C(C)CN(CC)C(=O)CN(C)C1CCc2ccccc21 (stereo unspecified) | -11.6%
88 | Cc1nn(C)c(C)c1C1CCCN1C(=O)c1cnc2onc(C)c2c1 (stereo unspecified) | -8.48%
89 | FC(F)(F)Cn1ccnc1CNCC1CCCN1c1cccnn1 (stereo unspecified) | -26.6%
90 | O=C(NCCN1CCCCC1)c1ccn(-c2ccc(F)cc2)n1 | -8.05%
91 | Cc1nc(C)n(C2CCCN(C(=O)c3ccn(C(C)C)n3)C2)n1 (stereo unspecified) | -22.6%
92 | Cc1cnn(CC2CN(Cc3cccc(OCC(N)=O)c3)CCO2)c1 (stereo unspecified) | -7.18%

Row | Compound | cytotoxicity at 10 µM
93 | Cc1cc(CN2CCN(C(=O)NCc3nc(C)cs3)CC2)on1 | -5.01%
94 | CC(C)(O)CN1CCN(C(=O)c2cc(Cl)cc3cccnc23)CC1 | -7.93%
95 | COc1ccc(F)cc1CN1CCCC(c2cc(C(N)=O)[nH]n2)C1 (stereo unspecified) | 0.313%
96 | CCN1CCCC(CNC(=O)C2(c3cccc(Cl)c3)CC2)C1 (stereo unspecified) | -2.77%
97 | COCCOc1ccccc1CNCc1c(C)nn(C)c1N(C)C | -5.65%
98 | O=C(c1cc(F)ccc1F)C1CCN(C(=O)c2ccc(=O)[nH]n2)CC1 | 3.42%
99 | CC(C)COC(C)C(=O)NCc1ccc(OC(C)C)nc1 (stereo unspecified) | 2.12%
100 | Cc1nc(CN2CCCC(N(C)Cc3cscn3)C2)no1 (stereo unspecified) | 16.8%
101 | CN1CCCC(c2ccc(N3CCOCC3)cn2)C1 (stereo unspecified) | -6.47%
102 | CNCc1ccc([C@@H]2CN(C(C)=O)C[C@H]2C(N)=O)cc1 | 5.32%
103 | CC(=O)N1CCN(Cc2cccs2)CC2(CC(=O)N(C)C2)C1 (stereo unspecified) | 1.7%
104 | CN(C)C(=O)N1CCC[C@]2(C(=O)N(C)C)CN(c3ccccn3)C[C@@H]2C1 | 7.13%
105 | Cc1ccc(CN2CCC[C@@H]3CN(C(=O)c4ccco4)C[C@@H]32)o1 | 8.83%
106 | CNCCc1nc2cc(F)ccc2[nH]1 | 22%
107 | CC(C)NC(=O)CC1CC2(CCN(CC3CC3)CC2)Oc2ccccc21 (stereo unspecified) | -2.42%
108 | c1ccc(CN2CCc3nnc(CN4CCCCC4)n3CC2)nc1 | 3.73%
109 | CCc1ccc(CN2C[C@@H](c3nc(C)no3)C[C@H]3OCC[C@H]32)o1 | -75.8%
110 | Cn1ccc(CN2CCOCC23CCNCC3)n1 | 6.77%
111 | C=c1occc1=C1NC(c2cccc(CN3CCOCC3)c2)=NO1 | -5.92%
